{"source": "paper PMC5598522", "about": "(Toxicology Reports, 2014)", "key": {"[1]": {"test": "Quantitative whole body autoradiography", "type": "in vivo, rat", "details": "[3H] Ticagrelor 3 mg/kg"}, "[2]": {"test_system": "TA1535 TA100 TA102 TA98 TA1537", "test": "Ames in vitro assay", "type": "cell-based, Salmonella", "how_it_was_run": "(§1)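 Genotoxicity screens. Ames: Salmonella strains exposed to 3–3000 μg/plate with and without metabolic activation; read-out was reverse-mutation frequency. Mouse lymphoma: L5178Y/TK+ cells treated for 4 h with S9 (15.7–41.8 μg/mL), for 4 h without S9 (5.23–15.7 μg/mL), and for 24 h without S9; read-out was clone number. Micronucleus: male and female Alderly Park rats given 2000 mg/kg; micronuclei scored 24 or 48 h post-dose.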"}, "[3]": {"test_system": "Alderly Park (Wistar derived) rats", "test": "Rat micronucleus in vivo assay", "details": "2000 mg/kg", "how_it_was_run": "as §1"}, "[4]": {"test": "Exposure in rat micronucleus in vivo assay", "details": "Alderly Park (Wistar derived), 2000 mg/kg"}, "[5]": {"details": "pregnant female rat (Day 18 of gestation), 5 min"}, "[6]": {"details": "pregnant female rat (Day 18 of gestation), 0.5 h"}, "[7]": {"details": "pregnant female rat (Day 18 of gestation), 2 h"}, "[8]": {"details": "pregnant female rat (Day 18 of gestation), 4 h"}}, "data": [{"smiles": "CCCSc1nc(N[C@@H]2C[C@H]2c2ccc(F)c(F)c2)c2nnn([C@@H]3C[C@H](OCCO)[C@@H](O)[C@H]3O)c2n1", "note": "[Ticagrelor]", "values": [{"measurement": "Liver radioactivity", "setting": "[1]; male rat, 2 h", "result": 3.20, "unit": "μg equivalent/g"}, {"measurement": "Liver radioactivity, fold of blood value", "setting": "[1]; male rat, 2 h", "result": "6.97 fold of blood value"}, {"measurement": "Lung radioactivity", "setting": "[1]; male rat, 2 h", "result": 2.09, "unit": "μg equivalent/g"}, {"measurement": "Lung radioactivity, fold of blood value", "setting": "[1]; male rat, 2 h", "result": "4.51 fold of blood value"}, {"measurement": "Pancreas radioactivity", "setting": "[1]; male rat, 2 h", "result": 2.78, "unit": "μg equivalent/g"}, {"measurement": "Pancreas radioactivity, fold of blood value", "setting": "[1]; male rat, 2 h", "result": "6.00 fold of blood value"}, {"measurement": "Pituitary gland radioactivity", "setting": "[1]; male rat, 2 h", "result": 1.84, "unit": "μg equivalent/g"}, {"measurement": "Pituitary gland radioactivity, fold of blood value", "setting": "[1]; male rat, 2 h", "result": "3.97 fold of blood value"}, {"measurement": "Salivary gland radioactivity", "setting": "[1]; male rat, 2 h", "result": 2.14, "unit": "μg equivalent/g"}, {"measurement": "Salivary gland radioactivity, fold of blood value", "setting": "[1]; male rat, 2 h", "result": "4.62 fold of blood value"}, {"measurement": "Skeletal muscle radioactivity", "setting": "[1]; male rat, 2 h", "result": 1.48, "unit": "μg equivalent/g"}, {"measurement": "Skeletal muscle radioactivity, fold of blood value", "setting": "[1]; male rat, 2 h", "result": "3.20 fold of blood value"}, {"measurement": "Spinal cord radioactivity", "setting": "[1]; male rat, 2 h", "result": 0.02, "unit": "μg equivalent/g"}, {"measurement": "Spinal cord radioactivity, fold of blood value", "setting": "[1]; male rat, 2 h", "result": "0.04 fold of blood value"}, {"measurement": "Spleen radioactivity", "setting": "[1]; male rat, 2 h", "result": 1.51, "unit": "μg equivalent/g"}, {"measurement": "Spleen radioactivity, fold of blood value", "setting": "[1]; male rat, 2 h", "result": "3.29 fold of blood value"}, {"measurement": "Stomach wall radioactivity", "setting": "[1]; male rat, 2 h", "result": 2.31, "unit": "μg equivalent/g"}, {"measurement": "Stomach wall radioactivity, fold of blood value", "setting": "[1]; male rat, 2 h", "result": "4.99 fold of blood value"}, {"measurement": "Thymus radioactivity", "setting": "[1]; male rat, 2 h", "result": 1.37, "unit": "μg equivalent/g"}, {"measurement": "Thymus radioactivity, fold of blood value", "setting": "[1]; male rat, 2 h", "result": "2.96 fold of blood value"}, {"measurement": "Thyroid gland radioactivity", "setting": "[1]; male rat, 2 h", "result": 2.60, "unit": "μg equivalent/g"}, {"measurement": "Thyroid gland radioactivity, fold of blood value", "setting": "[1]; male rat, 2 h", "result": "5.62 fold of blood value"}, {"measurement": "Adrenal gland radioactivity", "setting": "[1]; male rat, 4 h", "result": 0.81, "unit": "μg equivalent/g"}, {"measurement": "Adrenal gland radioactivity, fold of blood value", "setting": "[1]; male rat, 4 h", "result": "2.24 fold of blood value"}, {"measurement": "Blood (LSC) radioactivity", "setting": "[1]; male rat, 4 h", "result": 0.361, "unit": "μg equivalent/g"}, {"measurement": "Brain radioactivity", "setting": "[1]; male rat, 4 h", "result": 0.02, "unit": "μg equivalent/g"}, {"measurement": "Brain radioactivity, fold of blood value", "setting": "[1]; male rat, 4 h", "result": "0.06 fold of blood value"}, {"measurement": "Brown fat radioactivity", "setting": "[1]; male rat, 4 h", "result": 0.52, "unit": "μg equivalent/g"}, {"measurement": "Brown fat radioactivity, fold of blood value", "setting": "[1]; male rat, 4 h", "result": "1.44 fold of blood value"}, {"measurement": "Eye radioactivity", "setting": "[1]; male rat, 4 h", "result": 0.14, "unit": "μg equivalent/g"}, {"measurement": "Eye radioactivity, fold of blood value", "setting": "[1]; male rat, 4 h", "result": "0.39 fold of blood value"}, {"measurement": "Kidney radioactivity", "setting": "[1]; male rat, 4 h", "result": 1.74, "unit": "μg equivalent/g"}, {"measurement": "Kidney radioactivity, fold of blood value", "setting": "[1]; male rat, 4 h", "result": "4.87 fold of blood value"}, {"measurement": "Liver radioactivity", "setting": "[1]; male rat, 4 h", "result": 2.42, "unit": "μg equivalent/g"}, {"measurement": "Liver radioactivity, fold of blood value", "setting": "[1]; male rat, 4 h", "result": "6.70 fold of blood value"}, {"measurement": "Lung radioactivity", "setting": "[1]; male rat, 4 h", "result": 1.55, "unit": "μg equivalent/g"}, {"measurement": "Lung radioactivity, fold of blood value", "setting": "[1]; male rat, 4 h", "result": "4.29 fold of blood value"}, {"measurement": "Pancreas radioactivity", "setting": "[1]; male rat, 4 h", "result": 2.08, "unit": "μg equivalent/g"}, {"measurement": "Pancreas radioactivity, fold of blood value", "setting": "[1]; male rat, 4 h", "result": "5.76 fold of blood value"}, {"measurement": "Pituitary gland radioactivity", "setting": "[1]; male rat, 4 h", "result": 1.65, "unit": "μg equivalent/g"}, {"measurement": "Pituitary gland radioactivity, fold of blood value", "setting": "[1]; male rat, 4 h", "result": "4.57 fold of blood value"}, {"measurement": "Salivary gland radioactivity", "setting": "[1]; male rat, 4 h", "result": 1.59, "unit": "μg equivalent/g"}, {"measurement": "Salivary gland radioactivity, fold of blood value", "setting": "[1]; male rat, 4 h", "result": "4.40 fold of blood value"}, {"measurement": "Skeletal muscle radioactivity", "setting": "[1]; male rat, 4 h", "result": 1.16, "unit": "μg equivalent/g"}, {"measurement": "Skeletal muscle radioactivity, fold of blood value", "setting": "[1]; male rat, 4 h", "result": "3.21 fold of blood value"}, {"measurement": "Spinal cord radioactivity", "setting": "[1]; male rat, 4 h", "result": 0.02, "unit": "μg equivalent/g"}, {"measurement": "Spinal cord radioactivity, fold of blood value", "setting": "[1]; male rat, 4 h", "result": "0.06 fold of blood value"}, {"measurement": "Spleen radioactivity", "setting": "[1]; male rat, 4 h", "result": 0.82, "unit": "μg equivalent/g"}, {"measurement": "Spleen radioactivity, fold of blood value", "setting": "[1]; male rat, 4 h", "result": "2.27 fold of blood value"}, {"measurement": "Stomach wall radioactivity", "setting": "[1]; male rat, 4 h", "result": 1.32, "unit": "μg equivalent/g"}, {"measurement": "Stomach wall radioactivity, fold of blood value", "setting": "[1]; male rat, 4 h", "result": "3.66 fold of blood value"}, {"measurement": "Thymus radioactivity", "setting": "[1]; male rat, 4 h", "result": 1.33, "unit": "μg equivalent/g"}, {"measurement": "Thymus radioactivity, fold of blood value", "setting": "[1]; male rat, 4 h", "result": "3.68 fold of blood value"}, {"measurement": "Thyroid gland radioactivity", "setting": "[1]; male rat, 4 h", "result": 1.19, "unit": "μg equivalent/g"}, {"measurement": "Thyroid gland radioactivity, fold of blood value", "setting": "[1]; male rat, 4 h", "result": "3.30 fold of blood value"}, {"measurement": "Blood (LSC) radioactivity", "setting": "[1]; [5]", "result": 2.474, "unit": "μg equivalent/g"}, {"measurement": "Fetus radioactivity", "setting": "[1]; [5]", "result": 0.03, "unit": "μg equivalent/g"}, {"measurement": "Fetus radioactivity, fold of blood value", "setting": "[1]; [5]", "result": "0.01 fold of blood value"}, {"measurement": "Placenta radioactivity", "setting": "[1]; [5]", "result": 6.42, "unit": "μg equivalent/g"}, {"measurement": "Placenta radioactivity, fold of blood value", "setting": "[1]; [5]", "result": "2.59 fold of blood value"}, {"measurement": "Blood (LSC) radioactivity", "setting": "[1]; [6]", "result": 0.864, "unit": "μg equivalent/g"}, {"measurement": "Fetus radioactivity", "setting": "[1]; [6]", "result": 0.06, "unit": "μg equivalent/g"}, {"measurement": "Fetus radioactivity, fold of blood value", "setting": "[1]; [6]", "result": "0.07 fold of blood value"}, {"measurement": "Placenta radioactivity", "setting": "[1]; [6]", "result": 2.86, "unit": "μg equivalent/g"}, {"measurement": "Placenta radioactivity, fold of blood value", "setting": "[1]; [6]", "result": "3.31 fold of blood value"}, {"measurement": "Blood (LSC) radioactivity", "setting": "[1]; [7]", "result": 0.282, "unit": "μg equivalent/g"}, {"measurement": "Fetus radioactivity", "setting": "[1]; [7]", "result": 0.07, "unit": "μg equivalent/g"}, {"measurement": "Fetus radioactivity, fold of blood value", "setting": "[1]; [7]", "result": "0.25 fold of blood value"}, {"measurement": "Placenta radioactivity", "setting": "[1]; [7]", "result": 1.02, "unit": "μg equivalent/g"}, {"measurement": "Placenta radioactivity, fold of blood value", "setting": "[1]; [7]", "result": "3.62 fold of blood value"}, {"measurement": "Blood (LSC) radioactivity", "setting": "[1]; [8]", "result": 0.24, "unit": "μg equivalent/g"}, {"measurement": "Fetus radioactivity", "setting": "[1]; [8]", "result": 0.03, "unit": "μg equivalent/g"}, {"measurement": "Fetus radioactivity, fold of blood value", "setting": "[1]; [8]", "result": "0.13 fold of blood value"}, {"measurement": "Placenta radioactivity", "setting": "[1]; [8]", "result": 0.39, "unit": "μg equivalent/g"}, {"measurement": "Placenta radioactivity, fold of blood value", "setting": "[1]; [8]", "result": "1.63 fold of blood value"}, {"measurement": "Brain and spinal tissue penetration (QWBA conclusion)", "setting": "[1]; rats", "result": "effectively excluded from the brain and spinal tissues by the blood brain barrier"}, {"measurement": "Radioactivity levels in brain, spinal cord and fetus", "setting": "[1]; rats", "result": "< 0.25 fold of blood levels"}, {"measurement": "Ames in vitro assay: Conclusion", "setting": "[2]", "result": "Negative"}, {"measurement": "Ames in vitro assay: Results", "setting": "[2]; 3–3000 μg/plate, with or without metabolic activation", "result": "No increased frequency of reverse mutations with or without metabolic activation"}, {"measurement": "Rat micronucleus in vivo: Conclusion", "setting": "[3]", "result": "Negative"}, {"measurement": "Rat micronucleus in vivo: Results", "setting": "[3]; M&F, 24 or 48 h post-dose", "result": "No increased frequency of micronuclei at 24 or 48 h post-dose"}, {"measurement": "AUC", "setting": "[4]; female", "result": "1140 to 1360", "unit": "µg·h/mL"}, {"measurement": "Cmax", "setting": "[4]; female", "result": "45000 to 53000", "unit": "ng/mL"}, {"measurement": "AUC", "setting": "[4]; male", "result": "794 to 1240", "unit": "µg·h/mL"}]}]}
